# Test results: ChEMBL document CHEMBL4689842, “EUbOPEN Chemogenomics Library wave 1” (2021)
# Test system: Fibroblast
# Assay: Multiplex assay against human fibroblast
# Assay type: toxicity, cell-based
# Procedure, shortened: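 Live cells carried four stains from seeding: Hoechst33342, BioTracker Green Microtubule Cytoskeleton Dye, MitoTracker Red and Annexin V Alexa Fluor 680. They were imaged on a CQ1 microscope at 37°C and 5% CO2 after compound addition. Using CellPathfinder machine-learning gating, cells were split into Hoechst high-intensity objects or normal cells, normal cells into healthy, pyknosed or fragmented nuclei, and pyknosed cells into mitotic or apoptotic; tubulin, mitochondrial-mass and membrane-permeability phenotypes are per cents of healthy-nucleus cells.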
# [1] = 12 h, 1 µM, compound concentration 1 uM, replicate 1
# [2] = 12 h, 1 µM, compound concentration 1 uM, replicate 2
# [3] = 12 h, 10 µM, compound concentration 10 uM, replicate 1
# [4] = 12 h, 10 µM, compound concentration 10 uM, replicate 2
# [5] = 24 h, 1 µM, compound concentration 1 uM, replicate 1
# [6] = 24 h, 1 µM, compound concentration 1 uM, replicate 2
# [7] = 24 h, 10 µM, compound concentration 10 uM, replicate 1
# [8] = 24 h, 10 µM, compound concentration 10 uM, replicate 2
# [9] = 48 h, 1 µM, compound concentration 1 uM, replicate 1
# [10] = 48 h, 1 µM, compound concentration 1 uM, replicate 2
# [11] = 48 h, 10 µM, compound concentration 10 uM, replicate 1
# [12] = 48 h, 10 µM, compound concentration 10 uM, replicate 2
smiles,measurement,setting,value
CNC(=O)Nc1ccc(-c2nc(N3CC4CCC(C3)O4)c3cnn(C4CCC5(CC4)OCCO5)c3n2)cc1,Population Apoptotic (%),[1],47%
same,Population Fragmented Nuclei (%),[1],38%
same,Population Healthy Nuclei (%),[1],32%
same,Population Hoechst High Intensity Objects (%),[1],14%
same,Population Membrane Permeable-Phenotype (%),[1],29%
same,Population Mitochondria Different-Phenotype (%),[1],4%
same,Population Mitotic Cells (%),[1],52%
same,Population Normal (%),[1],85%
same,Population Pyknosed Nuclei (%),[1],28%
same,Population Tubulin-Different-Phenotype (%),[1],54%
same,Total Cell Count,[1],85
same,Population Apoptotic (%),[2],0%
same,Population Fragmented Nuclei (%),[2],28%
same,Population Healthy Nuclei (%),[2],55%
same,Population Hoechst High Intensity Objects (%),[2],10%
same,Population Membrane Permeable-Phenotype (%),[2],5%
same,Population Mitochondria Different-Phenotype (%),[2],13%
same,Population Mitotic Cells (%),[2],100%
same,Population Normal (%),[2],89%
same,Population Pyknosed Nuclei (%),[2],16%
same,Population Tubulin-Different-Phenotype (%),[2],18%
same,Total Cell Count,[2],54
same,Population Apoptotic (%),[3],50%
same,Population Fragmented Nuclei (%),[3],28%
same,Population Healthy Nuclei (%),[3],29%
same,Population Hoechst High Intensity Objects (%),[3],16%
same,Population Membrane Permeable-Phenotype (%),[3],30%
same,Population Mitochondria Different-Phenotype (%),[3],15%
same,Population Mitotic Cells (%),[3],50%
same,Population Normal (%),[3],83%
same,Population Pyknosed Nuclei (%),[3],41%
same,Population Tubulin-Different-Phenotype (%),[3],96%
same,Total Cell Count,[3],104
same,Population Apoptotic (%),[4],25%
same,Population Fragmented Nuclei (%),[4],13%
same,Population Healthy Nuclei (%),[4],54%
same,Population Hoechst High Intensity Objects (%),[4],6%
same,Population Membrane Permeable-Phenotype (%),[4],36%
same,Population Mitochondria Different-Phenotype (%),[4],75%
same,Population Mitotic Cells (%),[4],75%
same,Population Normal (%),[4],93%
same,Population Pyknosed Nuclei (%),[4],32%
same,Total Cell Count,[4],107
same,Population Apoptotic (%),[5],38%
same,Population Fragmented Nuclei (%),[5],30%
same,Population Healthy Nuclei (%),[5],33%
same,Population Hoechst High Intensity Objects (%),[5],20%
same,Population Membrane Permeable-Phenotype (%),[5],25%
same,Population Mitochondria Different-Phenotype (%),[5],10%
same,Population Mitotic Cells (%),[5],61%
same,Population Normal (%),[5],79%
same,Population Pyknosed Nuclei (%),[5],35%
same,Population Tubulin-Different-Phenotype (%),[5],60%
same,Total Cell Count,[5],74
same,Population Apoptotic (%),[6],25%
same,Population Fragmented Nuclei (%),[6],19%
same,Population Healthy Nuclei (%),[6],64%
same,Population Hoechst High Intensity Objects (%),[6],18%
same,Population Membrane Permeable-Phenotype (%),[6],8%
same,Population Mitochondria Different-Phenotype (%),[6],6%
same,Population Mitotic Cells (%),[6],75%
same,Population Normal (%),[6],81%
same,Population Pyknosed Nuclei (%),[6],16%
same,Population Tubulin-Different-Phenotype (%),[6],23%
same,Total Cell Count,[6],55
same,Population Apoptotic (%),[7],77%
same,Population Fragmented Nuclei (%),[7],28%
same,Population Healthy Nuclei (%),[7],35%
same,Population Hoechst High Intensity Objects (%),[7],18%
same,Population Membrane Permeable-Phenotype (%),[7],25%
same,Population Mitochondria Different-Phenotype (%),[7],37%
same,Population Mitotic Cells (%),[7],22%
same,Population Normal (%),[7],81%
same,Population Pyknosed Nuclei (%),[7],35%
same,Population Tubulin-Different-Phenotype (%),[7],88%
same,Total Cell Count,[7],93
same,Population Apoptotic (%),[8],41%
same,Population Fragmented Nuclei (%),[8],8%
same,Population Healthy Nuclei (%),[8],42%
same,Population Hoechst High Intensity Objects (%),[8],6%
same,Population Membrane Permeable-Phenotype (%),[8],44%
same,Population Mitochondria Different-Phenotype (%),[8],84%
same,Population Mitotic Cells (%),[8],58%
same,Population Normal (%),[8],93%
same,Population Pyknosed Nuclei (%),[8],49%
same,Population Tubulin-Different-Phenotype (%),[8],96%
same,Total Cell Count,[8],90
same,Population Apoptotic (%),[9],33%
same,Population Fragmented Nuclei (%),[9],42%
same,Population Healthy Nuclei (%),[9],37%
same,Population Hoechst High Intensity Objects (%),[9],19%
same,Population Membrane Permeable-Phenotype (%),[9],13%
same,Population Mitochondria Different-Phenotype (%),[9],8%
same,Population Mitotic Cells (%),[9],66%
same,Population Normal (%),[9],80%
same,Population Pyknosed Nuclei (%),[9],19%
same,Population Tubulin-Different-Phenotype (%),[9],43%
same,Total Cell Count,[9],76
same,Population Apoptotic (%),[10],75%
same,Population Fragmented Nuclei (%),[10],33%
same,Population Healthy Nuclei (%),[10],61%
same,Population Hoechst High Intensity Objects (%),[10],12%
same,Population Membrane Permeable-Phenotype (%),[10],10%
same,Population Mitochondria Different-Phenotype (%),[10],2%
same,Population Mitotic Cells (%),[10],25%
same,Population Normal (%),[10],87%
same,Population Pyknosed Nuclei (%),[10],5%
same,Population Tubulin-Different-Phenotype (%),[10],10%
same,Total Cell Count,[10],88
same,Population Apoptotic (%),[11],50%
same,Population Fragmented Nuclei (%),[11],42%
same,Population Healthy Nuclei (%),[11],37%
same,Population Hoechst High Intensity Objects (%),[11],19%
same,Population Membrane Permeable-Phenotype (%),[11],19%
same,Population Mitochondria Different-Phenotype (%),[11],61%
same,Population Mitotic Cells (%),[11],50%
same,Population Normal (%),[11],80%
same,Population Pyknosed Nuclei (%),[11],20%
same,Population Tubulin-Different-Phenotype (%),[11],80%
same,Total Cell Count,[11],87
same,Population Apoptotic (%),[12],33%
same,Population Fragmented Nuclei (%),[12],48%
same,Population Healthy Nuclei (%),[12],49%
same,Population Hoechst High Intensity Objects (%),[12],9%
same,Population Membrane Permeable-Phenotype (%),[12],18%
same,Population Mitochondria Different-Phenotype (%),[12],12%
same,Population Mitotic Cells (%),[12],66%
same,Population Normal (%),[12],90%
same,Population Pyknosed Nuclei (%),[12],2%
same,Population Tubulin-Different-Phenotype (%),[12],92%
same,Total Cell Count,[12],122
